An excerpt weighted towards active compounds, which were near 2.6% of everything screened.
GSTO1 counter – blocks human GSTO1 in RBBP9 counter-screen. actives 1.1% (n = 300,000). recombinant GSTO1, activity-based probe fluorescence polarization. P78417. inhibition, % at 5.96 µM;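 active means inhibition above the campaign mean inhibition plus 3 SD, cut at about 35% in these data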
Target sequence (P78417 whole entry, looked up): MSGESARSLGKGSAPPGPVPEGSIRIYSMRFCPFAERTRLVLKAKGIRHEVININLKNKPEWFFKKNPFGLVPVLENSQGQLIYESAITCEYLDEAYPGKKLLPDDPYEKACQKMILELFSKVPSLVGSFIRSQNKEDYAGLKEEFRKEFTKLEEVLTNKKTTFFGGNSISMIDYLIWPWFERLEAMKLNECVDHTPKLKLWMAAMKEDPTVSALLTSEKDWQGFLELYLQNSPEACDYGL
PRMT1 inh – PRMT1 (human) inhibition, primary screen; Q99873; recombinant PRMT1, activity-based probe fluorescence polarization; inhibition, % at 2.79 µM; actives 1.3% (n = 370,000); AID 652257;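 active means inhibition above about 21% made by adding two undisclosed values, limit read from the data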
TDP2 absorb – TDP2 (human) inhibition, absorbance primary screen; actives 0.34% (n = 370,000); inhibition, % at 12.8 µM; recombinant TDP2, T5PNP hydrolysis, p-nitrophenol absorbance 415 nm; O95551;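 active means inhibition above the mean of all tested compounds plus 3 SD, set per campaign, cut at about 25% in these data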
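Test system: Human TDP2 enzyme | Reagent: 5 mM T5PNP | Compound dosing: 12.8 µM single point, 1% DMSO | Incubation: Enzyme reaction with compound for 2 h at 37 °C | Technique: p-Nitrophenol epi absorbance | Read-out: % inhibition relative to enzyme-containing and enzyme-free wells | Benchmarks: High control without enzyme, low control DMSO plus TDP2 | Replicates: Singlicate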
Apaf-1 inh – human Apaf-1 inhibition. reconstituted apoptosome caspase-3 activity, DEVD-Rh110 fluorescence. AID 489030. inhibition, % at 20 µM. actives 0.71% (n = 330,000); active means inhibition of at least 40% at 20 µM
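Material: reconstituted apoptosome with Apaf-1, cytochrome c, caspase-9, procaspase-3, dATP. Technique: Rh110 fluorescence intensity. Buffer or medium: pH 7.5 Hepes buffer with CHAPS, BSA, DTT. Times: 30 min plus 50 min, RT.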
PAD4 FP inh – inhibitors of human PAD4; Q9UM07; recombinant PAD4, RCA probe fluorescence polarization; inhibition, % at 6.36 µM; actives 0.41% (n = 330,000); AID 485272;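 active means percent inhibition above a cutoff equal to the mean of all tested compounds plus 3 SD, cut at about 15% in these data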
Apaf-1 inh conf – Apaf-1 inhibition, single-dose confirmed. shares compounds with Apaf-1 inh. reconstituted apoptosome, caspase-3 DEVD-Rh110 fluorescence. inhibition, % at 20 µM. actives 25% (n = 1,800). AID 504614;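 active means mean inhibition of at least 40% at 20 µM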
Rh110 interf inh – counter-screen for Apaf-1 inhibitors: fluorescence interference; shares compounds with Apaf-1 inh; Rh110 fluorescence interference, quenched caspase reaction; activation (fluorescence interference), % at 20 µM; 1,800 tested, under 10 active;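 active means signal rise of 40% or more at 20 µM, treated as a fluorescence artifact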
Fluor interf inh – shows fluorescence interference in the Apaf-1 inhibitor assay format; IC50, µM; fluorescence interference counterscreen, Apaf-1 assay format; 460 tested, under 10 active; shares compounds with Apaf-1 inh; AID 588538; call rule not given here
A number is an active result; 0 = inactive; - = no result shown.

SMILES | GSTO1 counter | PRMT1 inh | TDP2 absorb | Apaf-1 inh | PAD4 FP inh | Apaf-1 inh conf | Rh110 interf inh | others
COc1ccc(C(=O)C[C@@H]2OC3CCCCC3N2S(=O)(=O)c2ccc(C)cc2)cc1OC (some centres undefined) | - | 0 | 0 | - | - | - | -
CN1Cc2c(N3CCOCC3)nc3sc(C(=O)c4ccc(Br)cc4)c(N)c3c2CC1(C)C | 0 | 0 | 0 | 56 | 0 | 62 | 0 | Fluor interf inh=0
CCOc1cc(CNc2ccc3cn[nH]c3c2)ccc1OC | 0 | 0 | 30 | 85 | 0 | 49 | 0 | Fluor interf inh=0
C#CCOCCOCCOCCNc1nc(N2CCN(C(=O)C([C@@H](C)O)n3cc([C@@H](N)CCCCN)nn3)CC2)nc(N2CCN(C(=O)[C@H](CCCN=C(N)N)n3cc(C(N)[C@@H](C)CC)nn3)CC2)n1 (some centres undefined) | - | - | - | 46 | 0 | 0 | 0
COc1ccc(N(CC(=O)NCCOc2ccccc2)S(=O)(=O)c2ccc(C)cc2)cc1 | 0 | 0 | 0 | 0 | 0 | - | -
COc1ccc(C(=O)OCCCN(C)C2CN(Cc3cn(Cc4ccccc4F)nn3)S(=O)(=O)C2)cc1OC (centres undefined) | - | 0 | 0 | - | - | - | -
CCC[C@@H](CN1CCC[C@H]1CN1C(N)=NC[C@H]1CC(C)C)N1C[C@@H](Cc2ccccc2)N(CCc2ccc(Cl)c(Cl)c2)C1=N | - | 0 | 0 | 68 | 0 | 0 | 0
O=C1c2ccccc2-c2onc3c(N4CCN(CCO)CC4)cc(N4CCN(C(=O)c5ccco5)CC4)c1c23 | 37 | 0 | 0 | 52 | 0 | 0 | 0
C#CCOCCOCCOCCNc1nc(N2CCN(C(=O)CCCCCCCCCCNC(=O)[C@@H](CCC(=O)O)n3cc(CCCCCN)nn3)CC2)nc(N2CCN(C(=O)CCCCCCCCCCNC(=O)[C@H](CCCCN)n3cc(C[C@@H](C)CC)nn3)CC2)n1 | 0 | - | - | 72 | 0 | 50 | 0 | Fluor interf inh=0
O=C(CCl)Nc1ccc(N=Nc2ccccc2)cc1 | - | 0 | 0 | - | - | - | -
CCOC(=O)C1CCN(S(=O)(=O)c2ccc3c4c2CC(=O)N4CC(C)S3)CC1 (centres undefined) | 0 | 0 | 0 | 44.4 | 0 | 0 | 0
O=C(c1ccc(-c2ccccc2Cl)o1)N1CCCC(C(F)(F)F)C1 (centres undefined) | - | 0 | 0 | 41 | 0 | 0 | 0
Fc1cccc(CCN2CCNC[C@H]2Cc2cccc3ccccc23)c1 | 0 | 0 | 0 | 43 | 0 | 0 | 0
Clc1ccccc1OCc1nn2c(-c3ccncc3)nnc2s1 | 0 | 0 | 0 | 40.6 | 0 | 50.1 | 0 | Fluor interf inh=0
Cc1c(N=c2scc(-c3ccccc3)n2C)c(=O)n(-c2ccccc2)n1C | 0 | 0 | 0 | 0 | 0 | - | -
O=C(NCCCn1ccnc1)c1noc2c1CCc1ccccc1-2 | 0 | 0 | 0 | 47 | 0 | 0 | 0
COC(=O)C1CN(Cc2ccc(Cl)cc2)CCS(=O)(=O)N1Cc1cn(Cc2ccc(F)cc2)nn1 (centres undefined) | - | 0 | 0 | - | - | - | -
COc1ccc(-c2cc(=O)n(-c3ccc([N+](=O)[O-])cc3)[nH]2)cc1 | 53.5 | 0 | 0 | 64.8 | 36.2 | 0 | 0
O=C(/C=C/c1ccc(-c2ccccc2[N+](=O)[O-])o1)c1ccco1 | 0 | 0 | 0 | 43 | 0 | 0 | 0
COc1cc(C(=O)NC2CCN(C)CC2)ccc1Nc1ncc2c(n1)N(C1CCCCC1)CCC(=O)N2C | - | 0 | 0 | - | - | - | -
CCn1c(SCC(=O)N/N=C/C=C\c2ccco2)nc2ccccc21 | 0 | 21 | 0 | 47 | 0 | 0 | 0
CC[C@@H](C)[C@@H]1CN([C@@H](CN2CCC[C@H]2CN2C(N)=NC[C@H]2CC(C)C)C(C)C)C(=N)N1CCc1ccc(Cl)c(Cl)c1 | - | 0 | 0 | 63 | 0 | 0 | 0
Cc1ccc(S(=O)(=O)N2CCC(C(=O)OCC(=O)N(C)Cc3ccccc3)CC2)cc1C | 0 | 0 | 0 | 0 | 0 | - | -
COc1ccc(C(CNC(=O)C2CC(=O)N(Cc3ccccc3)C2)N2CCCC2)cc1 (centres undefined) | - | 0 | 0 | 61 | 0 | 0 | 0
O=C(NCc1ccco1)Nc1ccc2nsnc2c1 | 0 | 0 | 0 | 59 | 0 | 0 | 0
CC(=O)OC12CCCN(C1)/C(=C/c1ccccc1)C2 (centres undefined) | - | 0 | 0 | - | - | - | -

Screens: PubChem, several laboratories
